From ChEMBL document CHEMBL2150858 (J Med Chem, 2011)
Converted amounts (≈) assume the structure as drawn. The source made the active and inactive calls. The calls are words filed in the database; no cut-off is given here.

How the values were obtained:
[1] = molecular target: T1, 72 kDa type IV collagenase (Homo sapiens, UniProt P08253); experiment: Inhibition of human recombinant MMP2 using MOCAc-Pro-Leu-Gly-Leu-A2pr(Dnp)-Ala-Arg- NH2 as substrate at 20 ug/ml preincubated for 10 mins measured after 3 hrs by fluorescence assay
Outline: (§1)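 Fluorogenic MMP assay (modified Knight method) in TNC buffer: 50 mM Tris-HCl pH 7.5, 150 mM NaCl, 10 mM CaCl2, 0.05% Brij-35. Enzyme stock was 5 ng/mL for MMP-2 and 40 ng/mL for MT1-MMP, preincubated with sample 10 min at 37 °C. Substrate solution at 10 μM was added, then incubated 3 h at 37 °C. Fluorescence read at ex 328/em 393 nm; a no-enzyme blank was subtracted. Controls were batimastat and 1% DMSO.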
Target sequence in this assay (P08253 110-660 limits assumed): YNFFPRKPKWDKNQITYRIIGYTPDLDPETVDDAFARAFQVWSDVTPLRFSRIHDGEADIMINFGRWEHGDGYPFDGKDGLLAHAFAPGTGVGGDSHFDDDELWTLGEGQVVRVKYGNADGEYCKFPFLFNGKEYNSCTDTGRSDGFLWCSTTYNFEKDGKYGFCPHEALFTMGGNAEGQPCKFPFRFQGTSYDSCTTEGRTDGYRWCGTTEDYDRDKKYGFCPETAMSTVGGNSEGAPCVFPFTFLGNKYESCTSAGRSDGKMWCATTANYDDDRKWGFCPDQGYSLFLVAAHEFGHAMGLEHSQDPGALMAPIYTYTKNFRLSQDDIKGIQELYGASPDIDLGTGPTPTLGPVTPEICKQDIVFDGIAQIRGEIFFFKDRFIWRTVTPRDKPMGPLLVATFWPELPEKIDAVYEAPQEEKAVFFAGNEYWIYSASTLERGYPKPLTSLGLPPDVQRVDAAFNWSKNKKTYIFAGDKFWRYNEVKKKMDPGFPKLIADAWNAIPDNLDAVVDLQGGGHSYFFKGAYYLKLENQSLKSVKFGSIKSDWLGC

[2] = molecular target: T2, Matrix metalloproteinase-14 (Homo sapiens, UniProt P50281); experiment: Inhibition of MMP14 using MOCAc-Pro-Leu-Gly-Leu-A2pr(Dnp)-Ala-Arg- NH2 as substrate at 20 ug/ml preincubated for 10 mins measured after 3 hrs by fluorescence assay; outline: as §1
Aorta [3] = experiment: Antiangiogenic activity in Fischer rat aorta fragments assessed as vessel outgrowth at 100 ug/mL after 5 days relative to PI-88; assay type: functional
Aorta [4] = experiment: Antiangiogenic activity in Fischer rat aorta fragments assessed as vessel outgrowth at 100 ug/mL after 5 days relative to ageladine-A sulfate; assay type: functional
Aorta [5] = experiment: Antiangiogenic activity in Fischer rat aorta fragments assessed as vessel outgrowth at 100 ug/mL after 5 days; assay type: functional; conditions: 120 h
Outline: (§2)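 Thoracic aorta rings (1 mm cross-sections) from 3–9 month-old female Fischer rats, each embedded in fibrin gel with 5 μg/mL aprotinin. Compound added from DMSO stock, max final 100 μg/mL, six replicates; 0.1% DMSO vehicle control. Grown 5 days at 37 °C in 5% CO2, medium changed on day 4. On day 5, microvessel outgrowth was scored manually at 40× as percent of field occupied.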

CAKI-1 = experiment: Growth inhibition of human Caki1 cells at 10 uM; assay type: functional; conditions: read-out: GI
Malme-3M = experiment: Induction of cell growth in human MALME-3M cells at 10 uM; assay type: functional
[6] = Toxicity in human NCI-H460 cells; assay type: cell-based; conditions: read-out: LD50 (the source's name)
Outline: (§3)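 NCI-60 human cancer cell line screen, two-stage. All lines first receive a single 10 μM dose. Selected compounds then go to a five-concentration assay spanning 100 μM to 10 nM, with 48 h exposure. LD50 (cell kill) is derived from the dose-response and kept separate from GI50 (growth retardation without cell death).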

[7] = Toxicity in human M14 cells; assay type: cell-based; conditions: read-out: LD50 (the source's name); outline: as §3
[8] = Toxicity in human SK-MEL-5 cells; assay type: cell-based; conditions: read-out: LD50 (the source's name); outline: as §3
[9] = Toxicity in human IGROV1 cells; assay type: cell-based, IGROV-1; conditions: read-out: LD50 (the source's name); outline: as §3
[10] = Toxicity in human Caki1 cells; assay type: cell-based, CAKI-1; conditions: read-out: LD50 (the source's name); outline: as §3
NCI60 = experiment: Growth inhibition of human NCI60 cells at 1 to 10 uM; assay type: functional, cell-based
Aorta [11] = experiment: Antiangiogenic activity in Fischer rat aorta fragments assessed as vessel outgrowth at 10 ug/mL after 5 days; assay type: functional; conditions: 120 h; outline: as §2
Aorta [12] = experiment: Antiangiogenic activity in Fischer rat aorta fragments assessed as vessel outgrowth at 1 ug/mL after 5 days; assay type: functional; conditions: 120 h; outline: as §2
Aorta [13] = experiment: Antiangiogenic activity in Fischer rat aorta fragments assessed as vessel outgrowth at 0.1 ug/mL after 5 days; assay type: functional; conditions: 120 h; outline: as §2
Aorta [14] = experiment: Antiangiogenic activity in Fischer rat aorta fragments assessed as vessel outgrowth after 5 days; assay type: functional, tissue-based; conditions: 120 h; outline: as §2
[15] = molecular target: Dual specificity tyrosine-phosphorylation-regulated kinase 1A (Homo sapiens) (UniProt Q13627); experiment: Binding affinity to DYRK1A assessed as ATP binding remaining at 10 uM
Outline: (§4)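 Ambit phage-display competition binding against immobilized ATP-site ligands. Kinase-tagged T7 phage or HEK-293-expressed DNA-tagged kinases were incubated with liganded streptavidin beads and compound at 10 μM, 1 h at room temperature with shaking. After washing, retained kinase was quantified; readout is percent of control binding remaining.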

[16] = Binding affinity to DYRK2 assessed as ATP binding remaining at 10 uM; outline: as §4
[17] = molecular target: Non-receptor tyrosine-protein kinase TYK2 (Homo sapiens) (UniProt P29597); experiment: Binding affinity to JH domain of TYK2 assessed as ATP binding remaining at 10 uM; outline: as §4
[18] = molecular target: Mitogen-activated protein kinase kinase kinase 19 (Homo sapiens) (UniProt Q56UN5); experiment: Binding affinity to YSK4 assessed as ATP binding remaining at 10 uM; outline: as §4
[19] = molecular target: Calcium/calmodulin-dependent protein kinase type II subunit gamma (Homo sapiens, UniProt Q13555); experiment: Binding affinity to CAMK2G
Outline: (§5)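 Compounds were diluted from 40× DMSO stocks, 11 concentrations plus blank in duplicate. Incubation 1 h at room temperature with shaking in SeaBlock/PBS/Tween 20/DTT buffer, then bead wash. Kd determined; 40000 nM denotes no binding.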

[20] = molecular target: Calcium/calmodulin-dependent protein kinase kinase 1 (Homo sapiens, UniProt Q8N5S9); experiment: Binding affinity to CAMKK1
Outline: (§6)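 Competition binding run by Ambit. They were mixed with ligand-loaded streptavidin magnetic beads and compound (40× DMSO stocks) in SeaBlock/PBS/Tween/DTT buffer. Incubation was 1 h at room temperature, then beads were washed. KD was determined from 11 concentrations plus a blank, in duplicate. A value of 40000 nM indicates no binding.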

[21] = molecular target: Calcium/calmodulin-dependent protein kinase kinase 2 (Homo sapiens, UniProt Q96RR4); experiment: Binding affinity to CAMKK2; outline: as §5
[22] = molecular target: Protein kinase C epsilon type (Homo sapiens, UniProt Q02156); experiment: Binding affinity to PRKCE; outline: as §6
[23] = molecular target: Casein kinase I isoform alpha (Sus scrofa, UniProt O19175); experiment: Inhibition of porcine brain CK1 using RRKHAAIGpSAYSITA as substrate
[24] = molecular target: T3, Serine/threonine-protein kinase pim-1 (Homo sapiens, UniProt P11309); experiment: Inhibition of human recombinant PIM1 using [gamma-32P] ATP at 100 uM after 30 mins by scintillation counting
Outline: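 Recombinant human Pim1 assayed as for CDK1/CDK5: histone H1 substrate, 15 μM [γ-32P]ATP final, 30 °C. Read by P81 filter binding and scintillation counting; activity expressed as percent of no-inhibitor control after blank subtraction.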

[25] = Inhibition of GSK3 at 100 uM
Interstitial collagenase = Interstitial collagenase (Homo sapiens, UniProt P03956); experiment: Inhibition of MMP1
[26] = molecular target: T1, 72 kDa type IV collagenase; experiment: Inhibition of MMP2
Outline: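 Fluorogenic substrate assay on MMP-2 (5 ng/mL enzyme solution) in TNC buffer (50 mM Tris-HCl pH 7.5, 150 mM NaCl, 10 mM CaCl2, 0.05% Brij-35). Enzyme preincubated with compound for 10 min at 37 °C, then substrate solution (10 μM) added. Fluorescence read at ex 328/em 393 nm after 3 h at 37 °C. An enzyme-free blank was subtracted; batimastat served as positive control and 1% DMSO as negative.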
Target sequence in this assay (P08253 whole entry): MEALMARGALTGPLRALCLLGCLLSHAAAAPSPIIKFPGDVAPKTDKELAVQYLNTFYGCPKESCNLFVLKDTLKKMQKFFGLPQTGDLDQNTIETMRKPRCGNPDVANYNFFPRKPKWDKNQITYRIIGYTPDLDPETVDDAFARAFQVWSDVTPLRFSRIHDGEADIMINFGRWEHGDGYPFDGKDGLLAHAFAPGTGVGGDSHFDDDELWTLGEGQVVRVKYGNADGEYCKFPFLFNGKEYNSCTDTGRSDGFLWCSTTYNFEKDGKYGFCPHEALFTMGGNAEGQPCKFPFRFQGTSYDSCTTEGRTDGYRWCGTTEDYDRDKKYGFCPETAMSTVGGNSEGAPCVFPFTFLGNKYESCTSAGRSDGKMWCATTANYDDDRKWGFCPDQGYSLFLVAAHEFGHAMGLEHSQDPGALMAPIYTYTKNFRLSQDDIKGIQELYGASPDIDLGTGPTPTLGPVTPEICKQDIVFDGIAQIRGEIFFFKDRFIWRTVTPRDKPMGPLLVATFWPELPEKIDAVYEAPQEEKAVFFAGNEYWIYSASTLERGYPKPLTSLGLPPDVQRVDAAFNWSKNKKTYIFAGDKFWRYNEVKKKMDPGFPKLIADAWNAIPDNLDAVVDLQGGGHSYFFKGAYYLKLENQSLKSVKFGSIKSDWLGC

Neutrophil collagenase = Neutrophil collagenase (Homo sapiens, UniProt P22894); experiment: Inhibition of MMP8
[27] = molecular target: Matrix metalloproteinase-9 (Homo sapiens, UniProt P14780); experiment: Inhibition of MMP9
[28] = molecular target: Macrophage metalloelastase (Homo sapiens, UniProt P39900); experiment: Inhibition of MMP12
Collagenase 3 = Collagenase 3 (Homo sapiens, UniProt P45452); experiment: Inhibition of MMP13
[29] = molecular target: T1, 72 kDa type IV collagenase; experiment: Inhibition of human recombinant MMP2 using MOCAc-Pro-Leu-Gly-Leu-A2pr(Dnp)-Ala-Arg- NH2 as substrate preincubated for 10 mins measured after 3 hrs by fluorescence assay
Outline: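 Fluorogenic MMP-2 inhibition in TNC buffer (50 mM Tris-HCl pH 7.5, 150 mM NaCl, 10 mM CaCl2, 0.02% NaN3, 0.05% Brij-35). Enzyme stock 5 ng/mL preincubated with compound 10 min at 37 °C. Reaction started with substrate solution (10 μM), incubated 3 h at 37 °C. Read at ex 328/em 393 nm. No-enzyme blank subtracted. Batimastat positive control; 1% DMSO negative control.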
Target sequence in this assay (P08253 whole entry): as above

[30] = molecular target: T2, Matrix metalloproteinase-14; experiment: Inhibition of MMP14 using MOCAc-Pro-Leu-Gly-Leu-A2pr(Dnp)-Ala-Arg- NH2 as substrate preincubated for 10 mins measured after 3 hrs by fluorescence assay; outline: as §1
[31] = molecular target: Dual specificity tyrosine-phosphorylation-regulated kinase 1A (Rattus norvegicus, UniProt Q63470); experiment: Inhibition of rat recombinant GST-fused DYRK1A expressed in Escherichia coli using [gamma-32P] ATP after 30 mins by scintillation counting
Outline: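 DYRK1A purified by glutathione-agarose affinity chromatography. Product captured on P81 phosphocellulose and washed in phosphoric acid. Blank subtracted; activity expressed as % of uninhibited.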

[32] = molecular target: T3, Serine/threonine-protein kinase pim-1; experiment: Inhibition of human recombinant PIM1 using [gamma-32P] ATP after 30 mins by scintillation counting
Outline: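 Human recombinant Pim1 was run with histone H1 substrate under the CDK1/CDK5 conditions: 15 μM [γ-32P]ATP at 30 °C for 30 min. Phosphocellulose filter binding and scintillation counting followed. Activity was expressed as % of maximal after blank subtraction, with DMSO controls.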

Sequence of Casein kinase I isoform alpha (O19175 whole entry, canonical isoform): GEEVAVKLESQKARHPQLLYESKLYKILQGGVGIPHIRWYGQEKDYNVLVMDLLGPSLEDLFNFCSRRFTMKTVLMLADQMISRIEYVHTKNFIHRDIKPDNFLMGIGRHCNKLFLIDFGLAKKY
Sequence of Calcium/calmodulin-dependent protein kinase kinase 1 (Q8N5S9 whole entry): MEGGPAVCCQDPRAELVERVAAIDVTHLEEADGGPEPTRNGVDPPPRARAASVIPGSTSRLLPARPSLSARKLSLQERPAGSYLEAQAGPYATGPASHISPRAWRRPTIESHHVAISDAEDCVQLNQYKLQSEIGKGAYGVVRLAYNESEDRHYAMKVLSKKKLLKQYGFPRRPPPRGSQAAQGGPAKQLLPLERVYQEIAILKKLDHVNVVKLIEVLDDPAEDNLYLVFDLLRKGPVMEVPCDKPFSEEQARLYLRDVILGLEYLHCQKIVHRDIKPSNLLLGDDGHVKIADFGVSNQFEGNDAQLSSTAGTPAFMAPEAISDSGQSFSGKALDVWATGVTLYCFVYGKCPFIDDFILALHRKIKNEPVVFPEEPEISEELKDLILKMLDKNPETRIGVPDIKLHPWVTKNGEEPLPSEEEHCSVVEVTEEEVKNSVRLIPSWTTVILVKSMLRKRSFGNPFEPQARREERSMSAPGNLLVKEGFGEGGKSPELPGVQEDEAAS
Sequence of Calcium/calmodulin-dependent protein kinase kinase 2 (Q96RR4 whole entry): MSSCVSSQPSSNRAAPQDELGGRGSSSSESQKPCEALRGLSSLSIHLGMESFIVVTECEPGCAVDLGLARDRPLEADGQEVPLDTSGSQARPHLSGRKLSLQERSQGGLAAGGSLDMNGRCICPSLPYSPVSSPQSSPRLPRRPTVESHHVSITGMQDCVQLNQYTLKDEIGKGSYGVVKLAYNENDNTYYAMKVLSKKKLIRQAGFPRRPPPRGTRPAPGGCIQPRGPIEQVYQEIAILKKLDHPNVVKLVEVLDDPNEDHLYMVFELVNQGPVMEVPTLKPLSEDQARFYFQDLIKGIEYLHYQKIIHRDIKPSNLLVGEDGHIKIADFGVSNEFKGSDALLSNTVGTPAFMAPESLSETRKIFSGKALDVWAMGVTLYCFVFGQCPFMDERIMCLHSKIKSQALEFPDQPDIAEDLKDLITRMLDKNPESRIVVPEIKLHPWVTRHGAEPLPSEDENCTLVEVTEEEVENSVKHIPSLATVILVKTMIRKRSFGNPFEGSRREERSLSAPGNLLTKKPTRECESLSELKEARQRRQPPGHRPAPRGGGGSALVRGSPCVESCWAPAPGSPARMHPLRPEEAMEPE
Sequence of Protein kinase C epsilon type (Q02156 whole entry, canonical isoform): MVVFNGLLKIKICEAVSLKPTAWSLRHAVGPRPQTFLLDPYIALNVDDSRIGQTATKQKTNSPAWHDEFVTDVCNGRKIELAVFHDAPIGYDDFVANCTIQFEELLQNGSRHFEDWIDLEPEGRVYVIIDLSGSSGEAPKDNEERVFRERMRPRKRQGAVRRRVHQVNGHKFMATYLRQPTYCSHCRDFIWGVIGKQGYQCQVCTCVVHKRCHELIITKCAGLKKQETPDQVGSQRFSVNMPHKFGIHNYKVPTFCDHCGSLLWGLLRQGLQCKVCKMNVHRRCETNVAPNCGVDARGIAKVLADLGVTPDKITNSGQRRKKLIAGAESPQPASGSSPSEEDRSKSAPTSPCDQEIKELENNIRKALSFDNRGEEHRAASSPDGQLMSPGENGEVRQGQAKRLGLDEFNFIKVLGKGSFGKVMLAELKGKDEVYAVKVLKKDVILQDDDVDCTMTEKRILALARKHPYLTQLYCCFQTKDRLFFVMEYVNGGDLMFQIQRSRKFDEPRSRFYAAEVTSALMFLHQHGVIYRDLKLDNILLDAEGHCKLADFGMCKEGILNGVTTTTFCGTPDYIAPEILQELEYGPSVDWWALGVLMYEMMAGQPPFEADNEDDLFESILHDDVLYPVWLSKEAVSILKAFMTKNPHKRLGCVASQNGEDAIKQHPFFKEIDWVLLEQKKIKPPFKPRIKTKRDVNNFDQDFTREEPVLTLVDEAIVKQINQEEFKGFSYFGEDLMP
Sequence of Mitogen-activated protein kinase kinase kinase 19 (Homo sapiens) (Q56UN5 whole entry): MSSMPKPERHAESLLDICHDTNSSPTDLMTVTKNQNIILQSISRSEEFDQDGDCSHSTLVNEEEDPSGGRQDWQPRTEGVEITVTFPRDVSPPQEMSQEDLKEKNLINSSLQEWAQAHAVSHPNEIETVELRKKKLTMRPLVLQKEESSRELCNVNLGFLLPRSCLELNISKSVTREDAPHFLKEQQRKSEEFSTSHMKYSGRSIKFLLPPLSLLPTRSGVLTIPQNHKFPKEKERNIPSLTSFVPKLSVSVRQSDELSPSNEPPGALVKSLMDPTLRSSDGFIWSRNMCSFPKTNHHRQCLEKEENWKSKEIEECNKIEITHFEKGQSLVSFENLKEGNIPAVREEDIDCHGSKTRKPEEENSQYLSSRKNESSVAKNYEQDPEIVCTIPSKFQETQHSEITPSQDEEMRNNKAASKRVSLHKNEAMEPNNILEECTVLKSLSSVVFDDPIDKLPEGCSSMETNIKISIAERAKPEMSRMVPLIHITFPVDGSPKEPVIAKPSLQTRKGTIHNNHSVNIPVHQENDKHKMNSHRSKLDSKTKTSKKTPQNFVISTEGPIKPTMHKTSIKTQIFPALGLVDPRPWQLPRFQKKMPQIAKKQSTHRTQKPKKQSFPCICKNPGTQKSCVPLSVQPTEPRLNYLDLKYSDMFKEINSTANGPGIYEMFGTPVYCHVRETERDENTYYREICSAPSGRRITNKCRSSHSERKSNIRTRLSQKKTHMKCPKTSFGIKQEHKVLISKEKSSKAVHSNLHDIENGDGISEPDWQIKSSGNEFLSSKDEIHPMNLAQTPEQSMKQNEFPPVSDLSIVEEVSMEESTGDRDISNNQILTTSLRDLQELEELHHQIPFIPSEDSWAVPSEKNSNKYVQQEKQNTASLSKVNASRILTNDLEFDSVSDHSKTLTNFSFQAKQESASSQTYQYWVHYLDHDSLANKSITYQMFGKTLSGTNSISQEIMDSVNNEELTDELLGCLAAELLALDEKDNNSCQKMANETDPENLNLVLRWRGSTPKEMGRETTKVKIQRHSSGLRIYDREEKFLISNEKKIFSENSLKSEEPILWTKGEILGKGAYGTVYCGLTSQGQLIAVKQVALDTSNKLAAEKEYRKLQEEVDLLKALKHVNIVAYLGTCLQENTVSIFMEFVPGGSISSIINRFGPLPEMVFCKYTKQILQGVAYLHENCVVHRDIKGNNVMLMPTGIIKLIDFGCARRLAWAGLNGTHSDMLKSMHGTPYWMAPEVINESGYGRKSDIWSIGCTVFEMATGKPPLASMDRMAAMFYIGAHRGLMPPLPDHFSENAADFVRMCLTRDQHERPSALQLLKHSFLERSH
Sequence of Macrophage metalloelastase (P39900 whole entry): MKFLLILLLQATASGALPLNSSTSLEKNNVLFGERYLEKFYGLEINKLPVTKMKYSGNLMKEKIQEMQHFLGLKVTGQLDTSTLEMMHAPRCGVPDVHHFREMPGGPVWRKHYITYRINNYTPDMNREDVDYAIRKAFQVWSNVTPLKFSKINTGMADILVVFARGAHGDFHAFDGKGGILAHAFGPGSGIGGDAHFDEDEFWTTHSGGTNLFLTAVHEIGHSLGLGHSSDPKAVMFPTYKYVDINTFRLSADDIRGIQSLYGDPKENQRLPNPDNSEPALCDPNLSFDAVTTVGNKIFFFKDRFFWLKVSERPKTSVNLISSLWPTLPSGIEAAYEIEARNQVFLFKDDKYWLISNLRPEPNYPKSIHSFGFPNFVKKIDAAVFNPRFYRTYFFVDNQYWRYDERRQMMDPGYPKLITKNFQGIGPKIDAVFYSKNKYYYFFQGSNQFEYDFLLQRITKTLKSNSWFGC

Nc1nc2c(-c3ccccn3)nccc2[nH]1
inhibition [1]: 22%
inhibition [2]: 6%
fold change (FC) (Aorta [3]): 14
fold change (FC) (Aorta [4]): 3
inhibition at 100 µg/mL (Aorta [5]): 100%
inhibition of growth at 10 µM (CAKI-1): 95%
Activity (Malme-3M): 30%
CC50 [6]: 25 µM
CC50 [7]: 25 µM
CC50 [8]: 25 µM
CC50 [9]: 25 µM
CC50 [10]: 25 µM
growth inhibition (GI) (NCI60): Active
inhibition at 10 µg/mL (Aorta [11]): 56%
inhibition at 1 µg/mL (Aorta [12]): 16%
inhibition at 0.1 µg/mL (Aorta [13]): 4%
IC50 (Aorta [14]): 8 µg/mL (≈ 37.9 µM)
Activity [15]: Active
Activity [16]: Active
Activity [17]: Active
Activity [18]: Active
Kd [19]: 40 µM
Kd [20]: 40 µM
Kd [21]: 40 µM
Kd [22]: 40 µM
IC50 [23]: 10 µM
inhibition [24]: inactive
inhibition [25]: inactive

Nc1nc2c(-c3cc(Br)c(Br)[nH]3)nccc2[nH]1 [AGELADINE A]
IC50 (Interstitial collagenase): 5.6 µM
IC50 [26]: 3.36 µM
IC50 (Neutrophil collagenase): 1090 nM
IC50 [27]: 2210 nM
IC50 [28]: 924 nM
IC50 (Collagenase 3): 1320 nM
IC50 [29]: 4.76 µM
IC50 [30]: 560 nM
IC50 [31]: 30 µM
IC50 [23]: 50 µM
IC50 [32]: 10 µM
